In ChEMBL document CHEMBL3351368, “Biphenyl-4-carboxylic acid [2-(1H-indol-3-yl)-ethyl]-methylamide (CA224), a nonplanar analogue of fascaplysin, inhibits Cdk4 and tubulin polymerization: evaluation of in vitro and in vivo anticancer activity” (J Med Chem, 2014):
The source made the active and inactive calls.

Columns and labels:
[1] = target: Cyclin-dependent kinase 1/cyclin B1 (Homo sapiens, UniProt P06493); experiment: Binding affinity to human CDK1/cyclinB1; assay type: protein-complex assay
Chain of Cyclin-dependent kinase 1/cyclin B1 (P06493 whole entry): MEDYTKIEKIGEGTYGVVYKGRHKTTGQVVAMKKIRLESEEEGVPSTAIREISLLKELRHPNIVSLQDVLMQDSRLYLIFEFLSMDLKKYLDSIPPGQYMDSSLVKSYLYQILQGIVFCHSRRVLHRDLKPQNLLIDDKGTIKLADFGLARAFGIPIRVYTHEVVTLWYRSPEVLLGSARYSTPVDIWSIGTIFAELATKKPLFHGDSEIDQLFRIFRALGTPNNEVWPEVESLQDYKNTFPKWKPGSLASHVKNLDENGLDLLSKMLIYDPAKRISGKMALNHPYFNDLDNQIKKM
Chain of Cyclin-dependent kinase 1/cyclin B1 (P14635 whole entry, further chain): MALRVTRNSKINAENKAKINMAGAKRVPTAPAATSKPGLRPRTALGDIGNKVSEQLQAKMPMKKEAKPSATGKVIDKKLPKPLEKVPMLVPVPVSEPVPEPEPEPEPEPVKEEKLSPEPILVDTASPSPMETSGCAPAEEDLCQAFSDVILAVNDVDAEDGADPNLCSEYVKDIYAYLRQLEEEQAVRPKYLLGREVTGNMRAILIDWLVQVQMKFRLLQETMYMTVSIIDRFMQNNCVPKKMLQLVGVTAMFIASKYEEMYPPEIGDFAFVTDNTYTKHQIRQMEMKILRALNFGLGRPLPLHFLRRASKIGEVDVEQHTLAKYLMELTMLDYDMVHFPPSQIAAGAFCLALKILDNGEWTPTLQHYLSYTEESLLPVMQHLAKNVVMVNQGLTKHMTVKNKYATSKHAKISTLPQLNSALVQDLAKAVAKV

CDK9/cyclin T1 = CDK9/cyclin T1 (Homo sapiens, UniProt P50750); experiment: Binding affinity to human CDK9/cyclinT1; assay type: protein-complex assay
Chain of CDK9/cyclin T1 (O60563 whole entry): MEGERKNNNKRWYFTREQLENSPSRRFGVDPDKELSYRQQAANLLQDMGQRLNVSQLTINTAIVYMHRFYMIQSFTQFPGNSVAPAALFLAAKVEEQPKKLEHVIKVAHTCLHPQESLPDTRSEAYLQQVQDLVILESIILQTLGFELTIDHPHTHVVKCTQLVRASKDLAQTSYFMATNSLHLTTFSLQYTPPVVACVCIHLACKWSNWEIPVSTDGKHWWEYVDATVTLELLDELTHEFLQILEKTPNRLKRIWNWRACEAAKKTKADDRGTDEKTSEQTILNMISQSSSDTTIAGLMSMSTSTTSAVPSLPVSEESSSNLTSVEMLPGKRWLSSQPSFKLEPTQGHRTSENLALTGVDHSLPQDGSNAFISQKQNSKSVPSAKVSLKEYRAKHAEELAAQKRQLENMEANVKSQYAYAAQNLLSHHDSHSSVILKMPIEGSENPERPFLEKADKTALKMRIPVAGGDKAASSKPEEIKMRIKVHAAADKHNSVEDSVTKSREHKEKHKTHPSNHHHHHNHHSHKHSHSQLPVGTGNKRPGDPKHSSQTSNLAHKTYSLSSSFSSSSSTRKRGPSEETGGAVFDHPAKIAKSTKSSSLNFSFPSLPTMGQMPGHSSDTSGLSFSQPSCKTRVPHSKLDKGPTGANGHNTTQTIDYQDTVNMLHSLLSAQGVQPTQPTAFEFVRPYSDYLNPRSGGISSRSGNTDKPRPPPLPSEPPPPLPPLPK
Chain of CDK9/cyclin T1 (P50750 whole entry): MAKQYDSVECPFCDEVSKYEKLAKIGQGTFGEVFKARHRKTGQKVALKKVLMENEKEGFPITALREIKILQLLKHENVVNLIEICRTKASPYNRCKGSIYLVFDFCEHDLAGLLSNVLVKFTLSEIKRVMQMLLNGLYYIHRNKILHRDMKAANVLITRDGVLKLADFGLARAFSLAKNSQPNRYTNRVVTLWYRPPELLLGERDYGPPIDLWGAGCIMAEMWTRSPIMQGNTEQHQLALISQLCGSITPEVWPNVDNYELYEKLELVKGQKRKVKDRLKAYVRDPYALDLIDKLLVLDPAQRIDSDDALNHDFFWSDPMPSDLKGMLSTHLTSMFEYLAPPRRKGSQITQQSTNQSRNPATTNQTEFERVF

[2] = Growth inhibition of p53His273 mut, pRb+ human MiaPaCa cells after 48 hrs by MTT assay; assay type: functional; settings: MIA PaCa-2, 48 h
Method in brief: (§1)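 MTT cell proliferation assay. IC50 (µM) was defined as the concentration giving 50% inhibition of cell growth.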

[3] = Growth inhibition of p53+, pRb+ human NCI-H460 cells after 48 hrs by MTT assay; assay type: functional, cell-based; settings: NCI-H460, 48 h; method in brief: as §1
NCI-H1299 = experiment: Growth inhibition of p53 null, pRb+ human NCI-H1299 cells after 48 hrs by MTT assay; assay type: functional, cell-based; settings: NCI-H1299, 48 h; method in brief: as §1
NCI-H358 = experiment: Growth inhibition of p53 null, pRb null human NCI-H358 cells after 48 hrs by MTT assay; assay type: functional, cell-based; settings: NCI-H358, 48 h; method in brief: as §1
[4] = Growth inhibition of mouse BNL-CL2 cells after 48 hrs by MTT assay; assay type: functional, cell-based; settings: BNL CL.2, 48 h; method in brief: as §1
[5] = Growth inhibition of mouse BNL-SVA.8 cells after 48 hrs by MTT assay; assay type: functional; method in brief: as §1
[6] = Displacement of ethidium bromide from closed circular plasmid DNA (unknown origin) by fluorescence quenching assay
[7] = target: Cyclin-dependent kinase 4/cyclin D1 (Homo sapiens, UniProt P11802); experiment: Binding affinity to human CDK4/cyclinD1 using GST-pRB152 as substrate by chemiluminescence assay; assay type: protein-complex assay
Chain of Cyclin-dependent kinase 4/cyclin D1 (P11802 whole entry): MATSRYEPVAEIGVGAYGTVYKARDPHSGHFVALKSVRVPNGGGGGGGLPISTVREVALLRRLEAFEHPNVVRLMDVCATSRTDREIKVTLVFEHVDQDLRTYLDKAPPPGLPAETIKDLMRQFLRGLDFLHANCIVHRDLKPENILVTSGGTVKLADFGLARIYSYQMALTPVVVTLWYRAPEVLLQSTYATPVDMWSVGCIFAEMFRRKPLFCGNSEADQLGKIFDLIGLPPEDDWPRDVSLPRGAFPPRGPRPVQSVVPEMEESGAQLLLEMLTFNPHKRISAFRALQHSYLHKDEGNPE
Chain of Cyclin-dependent kinase 4/cyclin D1 (P24385 whole entry, further chain): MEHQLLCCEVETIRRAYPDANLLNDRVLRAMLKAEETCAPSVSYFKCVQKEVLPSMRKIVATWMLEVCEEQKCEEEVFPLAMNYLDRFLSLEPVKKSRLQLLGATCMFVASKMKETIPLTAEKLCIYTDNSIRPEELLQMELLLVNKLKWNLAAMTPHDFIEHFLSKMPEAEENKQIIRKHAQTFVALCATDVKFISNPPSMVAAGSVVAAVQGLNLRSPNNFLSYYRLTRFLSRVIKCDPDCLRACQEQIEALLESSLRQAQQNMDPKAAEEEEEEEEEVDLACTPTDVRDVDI

CDK2/Cyclin A2 = CDK2/Cyclin A2 (Homo sapiens, UniProt P24941); experiment: Binding affinity to human CDK2/cyclinA using GST-pRB152 as substrate by chemiluminescence assay; assay type: protein-complex assay
[8] = target: Cyclin-dependent kinase 2/cyclin E1 (Homo sapiens, UniProt P24941); experiment: Binding affinity to human CDK2/cyclinE; assay type: protein-complex assay
[9] = Growth inhibition of p53+, pRb+ human LS 174T cells after 48 hrs by MTT assay; assay type: functional, cell-based; settings: LS174T; method in brief: as §1
[10] = Growth inhibition of p53 null,pRb+ human PC3 cells after 48 hrs by MTT assay; assay type: functional, cell-based; settings: PC-3, 48 h; method in brief: as §1
A549 = experiment: Growth inhibition of p53+, pRb+ human A549 cells after 48 hrs by MTT assay; assay type: functional, cell-based; settings: A549, 48 h; method in brief: as §1
[11] = Growth inhibition of p53 null, pRb+ human Calu1 cells after 48 hrs by MTT assay; assay type: functional, cell-based; settings: Calu-1, 48 h; method in brief: as §1

| SMILES | IC50 [1] [µM] | IC50 (CDK9/cyclin T1) [µM] | IC50 [2] [µM] | IC50 [3] [µM] | IC50 (NCI-H1299) [µM] | IC50 (NCI-H358) [µM] | IC50 [4] [µM] | IC50 [5] [µM] | inhibition [6] | IC50 [7] [µM] | IC50 (CDK2/Cyclin A2) [µM] | IC50 [8] [µM] | IC50 [9] [µM] | IC50 [10] [µM] | IC50 (A549) [µM] | IC50 [11] [µM] | IC50 [6] [µM] |
| --- | --- | --- | --- | --- | --- | --- | --- | --- | --- | --- | --- | --- | --- | --- | --- | --- | --- |
| CN(CCc1c[nH]c2ccccc12)C(=O)c1ccc(Cl)cc1 | > 500 | > 1000 | 31 | 24 | 21 | 26 | 29 | 32 | inactive | – | – | – | – | – | – | – | – |
| O=C1c2ccccc2-[n+]2ccc3c([nH]c4ccccc43)c21 [FASCAPLYSIN CHLORIDE] | > 250 | > 250 | – | – | – | – | – | – | – | 0.41 | > 250 | > 250 | 0.88 | 0.92 | 0.69 | 1.3 | 5 |
| CN(CCc1c[nH]c2ccccc12)C(=O)c1ccc(C(C)(C)C)cc1 | > 500 | > 1000 | 10.2 | 9.8 | 11.5 | 14 | 18 | 22 | inactive | – | – | – | – | – | – | – | – |
